ASAP1 inh – inhibitors of human ASAP1 ArfGAP activity. Q9ULH1. ASAP1-stimulated ARF1 GTP hydrolysis, GDP FP detection. inhibition, % at 16.5 µM. AID 624377. hit rate 0.19% among 360,000; in the data active means inhibition above about 25%;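 further: 0% = vehicle with enzyme and substrate and 100% = no enzyme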
LEDGF integ inh – blocks HIV-1 LEDGF/p75-dependent DNA integration. inhibition, % at 3.7 µM. TR-FRET IN-LEDGF/p75 DNA integration, Eu/Cy5. hit rate 0.64% among 370,000. AID 743269;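 active means inhibition above the screen-wide mean plus 3 SD, cut at about 13% in these data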;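 further: signal is the Cy5 over europium emission ratio at 671 and 618 nm; 0% = plate median of compound wells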
UHRF1 binding – human UHRF1 methylated DNA binding inhibitors; AID 687016; inhibition, % at 4.4 µM; UHRF1 binding to methylated oligo, TR-FRET; hit rate 0.75% among 370,000; Q96T88; in the data active means inhibition above about 21%;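 further: UHRF1 SRA domain binding a hemimethylated CpG hairpin DNA probe; 0% = median of test compound wells and 100% = reference inhibitor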
MBD2 inh – inhibitors of human MBD2 binding to methylated oligonucleotide. Q9UBB5. TR-FRET. inhibition, % at 4.4 µM. hit rate 0.31% among 370,000; in the data active means inhibition above about 13%
Target sequence (Q9UBB5 whole entry, looked up): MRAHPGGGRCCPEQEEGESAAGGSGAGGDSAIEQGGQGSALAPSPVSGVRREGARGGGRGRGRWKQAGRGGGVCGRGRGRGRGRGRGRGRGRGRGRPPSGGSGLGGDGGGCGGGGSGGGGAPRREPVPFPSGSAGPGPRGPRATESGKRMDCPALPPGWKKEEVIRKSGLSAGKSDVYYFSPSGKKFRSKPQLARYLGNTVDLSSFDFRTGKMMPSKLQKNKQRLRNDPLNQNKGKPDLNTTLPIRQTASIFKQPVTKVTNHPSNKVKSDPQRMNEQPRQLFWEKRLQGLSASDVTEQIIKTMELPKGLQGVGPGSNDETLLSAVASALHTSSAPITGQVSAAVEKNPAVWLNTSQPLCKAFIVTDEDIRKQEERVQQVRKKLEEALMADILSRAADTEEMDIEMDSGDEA
TCR-CD3 inh – human TCR-CD3 binding inhibition. hit rate 0.37% among 360,000. inhibition, % at 9.4 µM. TAMRA-labeled TCR probe fluorescence, biochemical. AID 651800; in the data active means inhibition above about 19%;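 further: recombinant mutant TCR 2C K166C tagged with TAMRA read by polarization; 0% = receptor in buffer alone and 100% = receptor with positive control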
ARFGAP1 inhibitor – rat ARFGAP1 inhibition; Arfgap1-stimulated ARF1 GTP hydrolysis, GDP FP detection; hit rate 0.26% among 360,000; inhibition, % at 16.5 µM; Q62848;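 active means inhibition above a per-plate limit, mean inhibition of low control wells plus 3 SD, cut at about 25% in these data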;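 further: 0% = DMSO wells with enzyme and 100% = wells lacking Arfgap1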
Target sequence (Q62848 1-136 limits assumed): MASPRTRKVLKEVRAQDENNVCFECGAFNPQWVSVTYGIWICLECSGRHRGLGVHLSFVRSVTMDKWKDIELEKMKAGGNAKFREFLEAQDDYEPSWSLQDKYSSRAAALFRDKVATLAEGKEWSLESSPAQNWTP
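Assay system: Rat Arfgap1 GAP domain (His6, aa 1-136), purified enzyme | Buffer or medium: HEPES 25 mM pH 7.5, NaCl 150 mM, MgCl2, DTT | Schedule: GTP hydrolysis reaction 2 h at 25 °C | Signal: FP of antibody-bound GDP Alexa 633 tracer, ex 620/em 688 nm | Measure: Percent inhibition of Arfgap1-stimulated GTP hydrolysis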
IN multimer up – HIV-1 integrase multimerization activation, counter-screen. shares compounds with LEDGF integ inh. TR-FRET HIV-1 integrase multimerization, biochemical. activation, % at 7.7 µM. hit rate 17% among 2,000. AID 1053131; in the data active means activation above about 8.9%
TR-FRET interf – TR-FRET optical interference, LEDGF/p75 integration counter-screen; shares compounds with LEDGF integ inh; TR-FRET optical interference counterscreen, HIV-1 IN multimerization; 2,000 tested, under 10 active; inhibition, % at 7.7 µM;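 active means inhibition above the mean over all tested compounds plus 3 SD, which no compound reached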;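 further: 0% = integrase with antibodies and DMSO and 100% = antibodies without integrase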
IN-LEDGF confirm – confirmation of HIV-1 LEDGF/p75-dependent integration inhibitors; shares compounds with LEDGF integ inh; TR-FRET LEDGF/p75-dependent HIV-1 integration, biochemical; inhibition, % at 3.7 µM; hit rate 36% among 2,000; in the data active means inhibition above about 14%
* = called active by the depositor; nt = no result shown. Rows were chosen to be rich in hits. Some 2% of all compounds tested hit in one or more screens of this group.

SMILES	ASAP1 inh	LEDGF integ inh	UHRF1 binding	MBD2 inh	TCR-CD3 inh	ARFGAP1 inhibitor	IN multimer up	TR-FRET interf	IN-LEDGF confirm
COCCN1C(=O)COc2ccccc2C1C(=O)NCc1ccccc1 (stereo not given)	9.4	-3.9	-0.1	-1.6	4.1	5.5	nt	nt	nt
Cc1cc(-c2csc(NC(=O)c3ccc(=O)[nH]c3)n2)c(C)n1Cc1ccco1	-5.1	62.6*	8.9	10.5	18.1	11.9	11.4*	-57.5	42.9*
O=C(Nc1nccs1)Oc1ccccc1	-11.2	16.4*	0.9	2.9	1.5	6.5	1.1	-3.9	-9.8
CCOc1ccc(/C=C2/SC(=S)N(n3c(C)ccc3C)C2=O)cc1	-6.3	-3.6	-1.2	-2.5	-4.8	9.6	nt	nt	nt
CCOC(=O)c1cnc2c(ccc3ccccc32)c1NCCO	-10.7	-1.0	-2.0	2.8	-0.7	-4.1	nt	nt	nt
O=[N+]([O-])c1cccc(/C=N/n2cnnc2)c1O	-19.2	-2.7	-6.5	-10.5	0.1	-17.8	nt	nt	nt
Cc1ccccc1C(=O)NC1CCCCN(Cc2cccc(Cl)c2)C1=O (stereo not given)	nt	-0.4	1.4	5.2	nt	nt	nt	nt	nt
O=C(NN=Cc1cc(Cl)ccc1[N+](=O)[O-])c1cccc2ccccc12	-17.7	1.4	-2.9	-1.9	4.1	-10.0	nt	nt	nt
COC(=O)C1=C(C)N(Cc2cccc(C(F)(F)F)c2)C(=NCc2ccc3c(c2)OCO3)NC1c1ccc(F)cc1 (stereo not given)	-5.3	-2.2	3.3	-1.8	-6.2	12.0	nt	nt	nt
Cc1cccc(NC(=O)c2ccccc2SCc2ccc(F)cc2)n1	10.5	53.1*	-3.9	-2.0	2.8	10.9	0.8	-4.3	-7.0
CC(C(=O)NC(=O)NCc1ccccc1)N1C(=O)c2ccccc2C1=O (stereo not given)	11.4	-0.2	1.6	-2.3	-2.6	2.9	nt	nt	nt
CC1(C)CC(N=C2C([N+](=O)[O-])=CC=C3C2=NC2(CCCCC2)N3O)CC(C)(C)N1	-1.2	26.1*	-15.6	-17.1	5.5	-0.6	5.7	-28.9	3.3
COc1ccc(N(C(C)C(=O)N/N=C/c2cccnc2)S(C)(=O)=O)cc1 (stereo not given)	8.1	35.3*	1.2	0.7	-2.0	5.2	0.2	-1.2	2.1
COc1ccc(/C=C/C(=O)N2CCCc3ccccc32)cc1	-0.5	21.1*	-1.5	0.0	5.3	0.7	9.5*	-34.1	19.1*
O=c1cc(-c2cccc([N+](=O)[O-])c2)[nH][nH]1	3.8	21.7*	18.6	5.1	-3.8	-2.5	-2.2	11.2	8.2
COC(=O)c1ccc(N2NC(=O)/C(=C/c3cc(OC)c(OC)c(OC)c3)C2=O)cc1	5.8	14.3*	1.0	-1.6	1.7	2.8	3.5	-12.4	-1.9
CNC[C@H](O)c1ccc(O)c(O)c1	-3.4	17.6*	6.3	1.3	12.8	4.3	0.9	-3.4	0.3
Cc1nc2ccccc2n2c(O)c(CC(=O)O)cc12	0.5	22.7*	16.0	4.9	15.6	-19.0	6.8	-34.4	16.5*
COc1ccccc1N(/N=C1\Sc2ccccc2C1=O)C(C)=O	12.8	16.6*	-8.3	-7.2	-9.0	8.9	0.3	-1.2	23.3*
CCOc1ccc(C(=O)NCC(=O)NCC2CCCCC2)cc1OCC	-8.4	3.3	-2.7	-1.9	3.7	-2.2	nt	nt	nt
CCOC(=O)c1csc(NC(=O)C2CCCN(S(=O)(=O)c3cc(OC)ccc3OC)C2)n1 (stereo not given)	nt	2.0	-1.6	-4.0	nt	nt	nt	nt	nt
CC(=O)NC1=NC(=O)/C(=C/c2cc(C)n(-c3cccc(C(=O)O)c3)c2C)S1	13.5	31.3*	45.2*	8.7	6.8	-0.7	14.1*	-50.2	4.7
O=C(CCCOc1ccccc1)Nc1nccs1	11.6	-1.1	0.8	2.2	-4.8	5.6	nt	nt	nt
Cc1cc(=O)oc(C)c1C(=O)Nc1cccc2ccccc12	12.8	30.2*	-3.6	-2.3	-2.3	3.0	0.4	-2.1	-0.5
Nc1ccc(-c2nc3cc([N+](=O)[O-])ccc3o2)cc1	-7.2	-3.4	-8.1	0.4	-1.8	16.0	nt	nt	nt
SMILES	ASAP1 inh	LEDGF integ inh	UHRF1 binding	MBD2 inh	TCR-CD3 inh	ARFGAP1 inhibitor	IN multimer up	TR-FRET interf	IN-LEDGF confirm
CCOC(=O)C1=C(N)n2c(s/c(=C/c3ccco3)c2=O)=C(C(=O)OC)C1c1ccco1 (stereo not given)	-2.2	48.1*	19.8	1.1	3.5	1.7	0.3	-1.4	2.6
COc1ccccc1CNC(=O)C(NS(=O)(=O)c1cccc2nsnc12)C(C)C (stereo not given)	1.3	3.2	6.2	0.8	10.2	2.5	nt	nt	nt
CC1CCCC(NC(=O)CN2CCN(S(=O)(=O)c3cccs3)CC2)C1C (stereo not given)	12.4	-5.2	1.5	1.1	-4.2	-7.3	nt	nt	nt
Cc1cccc(-c2nnn3c2nc(NCCc2ccc(S(N)(=O)=O)cc2)c2ccccc23)c1	-7.2	-0.9	4.8	7.5	1.9	3.5	nt	nt	nt
Cc1cc(C)n2nc(-c3ccsc3-n3c(C)ccc3C)cc2n1	15.0	24.1*	0.1	-0.1	-4.0	3.0	4.1	-20.6	20.2*
COc1ccccc1S(=O)(=O)N(C)C[C@@H]1OCc2cnnn2CCCC(=O)N([C@@H](C)CO)C[C@@H]1C	-1.5	-1.1	-1.1	0.1	2.0	14.2	nt	nt	nt
COc1cccc(CC(=O)Nc2cc(S(=O)(=O)N3CCCCC3)ccc2C)c1	-7.2	-1.5	0.2	5.5	-2.4	6.0	nt	nt	nt
CCCC/C=C1/[C@@H](c2ccc(Cl)cc2)N(Cc2ccc3c(c2)OCO3)C2=N[C@@H](c3ccccc3)CC(=O)N21	nt	-1.9	-1.0	-1.3	nt	nt	nt	nt	nt
O=C1CC(c2ccco2)CC(O)=C1C=Nc1cc(Cl)ccc1Cl (stereo not given)	-1.2	20.8*	24.4*	0.3	7.1	-4.5	-0.4	2.2	21.4*
O=C(/C=C/c1ccc(Cl)c(C(F)(F)F)c1)N1CCN(c2ccccn2)CC1	1.1	-6.0	0.4	-2.4	8.6	-11.5	nt	nt	nt
Oc1cc2c(cc1O)C1c3ccc(O)c(O)c3OCC1(O)C2 (stereo not given)	8.8	89.1*	11.9	9.1	132.0*	-3.3	40.7*	-205.2	78.6*
CCN(CCO)c1ccc(NC(=S)Nc2cccc(S(=O)(=O)N(C)C)c2)cc1	-2.0	23.8*	-0.1	-2.8	-0.2	-18.9	4.9	-17.6	6.5

Source: PubChem
